The subject of data set [1] is MCF7. Description: Antiproliferative activity against human ER-negative MCF7 cells after 24 hrs by MTT assay. The data set is classed as functional, cell-based. The conditions noted are these: mcf7. (Formazan colour is commonly taken as a measure of viable cells.)
Another data set has as its system SW-620. Description: Antiproliferative activity against human SW620 cells after 24 hrs by MTT assay. The data set is classed as functional, cell-based. The conditions noted are these: SW-620, 24 h. The method, boiled down: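 MTT viability: cells seeded at 1×10^4 per well in DMEM with 10% FBS, left to adhere overnight, then serum-starved 4 h. Compounds were given at a range of doses, with 0.1% DMSO vehicle as control. EC50 was taken from dose-response curves spanning 100nM-50µM. Data are mean ± SEM from at least three independent experiments.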

Data set [2] can be described thus: Safety index, ratio of IC50 for human MCF10A cells to EC50 for human COLO205 cells. It is filed as toxicity, cell-based, COLO 205. The settings on record: MCF10A cells versus COLO205 cells, read-out: Ratio IC50/EC50. An outline of the steps:
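Safety index is the IC50 in the normal cells divided by the EC50 in the cancer cells. Both values come from MTT assays: cells in DMEM with 10% FBS, serum-starved 4 h, then exposed to compound across a 100nM-50µM dose range with 0.1% DMSO as vehicle control.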

Data set [3] concerns MCF7. Description: Cell cycle arrest in human […] cells assessed as accumulation at G1 phase at 2.5 uM by propidium iodide staining by FACS analysis (reference value: 62.88%). It is filed as functional. Background: Flow cytometry measures light scatter and fluorescence of single cells or particles in a stream.
The subject of data set [4] is MCF7. Description: Cell cycle arrest in human […] cells assessed as accumulation at G2 phase at 2.5 uM by propidium iodide staining by FACS analysis (reference value: 10.96%). The data set is classed as functional.
Data set [5] concerns MDA-MB-231. Description: Cell cycle arrest in human […] cells assessed as accumulation at G2 phase at 7.5 uM by propidium iodide staining by FACS analysis (reference value: 22.74%). It is filed as functional.
A further data set deals with Mus musculus. Kind of data set: Toxicity in human MCF7 cells xenografted in NIH-3 mouse assessed as changed in body weight at 16 mg/kg, po for 29 days relative to control. The conditions noted are these: in vivo, 696 h. Details: dose 16 mg/kg, route oral. The data set is classed as organism-based. In general terms: A xenograft is tissue or cells of one species grown in another, often human tumour cells in immunodeficient mice.

Data set [6] has as its system MCF7. Kind of data set: Antitumor activity against human MCF7 cells xenografted in NIH-3 mouse assessed as increase in TUNEL positive cells at 16 mg/kg, po for 25 days relative to control. The data set is classed as functional.
For data set [7], the target named is Mast/stem cell growth factor receptor Kit (Homo sapiens) (UniProt P10721). Description: Inhibition of cKit (unknown origin) at 10 uM. An outline of the steps: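 Cell-free kinase profiling was run as a standard 33P-ATP-based in vitro kinase assay.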
The test system of data set [8] is MDA-MB-231. Kind of data set: Induction of cAMP level in human MDA-MB-231 cells at 0.1 to 25 uM in presence of forskolin. It is filed as functional, cell-based. An outline of the steps: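 MDA-MB-231 cells serum-starved for 4 h, treated with 500μM IBMX for 30 min, then exposed to compound for a further 30 min. Cellular cAMP read by HTRF kit.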
In data set [9] the target is cGMP-specific 3',5'-cyclic phosphodiesterase (Canis lupus familiaris) (UniProt O77746). Kind of data set: Inhibition of PDE5 CAT (unknown origin) activity at 1 to 10 uM. The settings on record: Homo sapiens. The method, boiled down: (§1)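 Recombinant PDE isoform activity was read by fluorescence polarization. A binding reagent complexes with the nucleotide monophosphate that the phosphodiesterase generates from cAMP/cGMP, and this raises the polarization of the labelled substrate. Reference standards were PDE1A3 10µM IBMX, PDE2A3 1nM BAY 60-7550, PDE3CAT 1µM cilostazol, PDE4CAT rolipram, PDE5CAT 0.1µM sildenafil, PDE7A […], PDE8A1 10µM BRL-50481, PDE9A1 1µM SB 36216 and PDE11A1 dipyridamole.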

In data set [10] the target is High affinity 3',5'-cyclic-AMP phosphodiesterase 7A (Homo sapiens) (UniProt Q13946). Description: Inhibition of PDE7A (unknown origin) activity at 1 to 10 uM. An outline of the steps: as §1
The target in data set [11] is Epidermal growth factor receptor (Homo sapiens) (UniProt P00533). Description: Inhibition of EGF-induced EGFR phosphorylation at Tyr1068 in human MDA-MB-231 cells at 0.5 uM by ELISA. It is filed as cell-based. The method, boiled down: (§2)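 MDA-MB-231 cells pretreated 1 h in serum-free medium, then EGF-stimulated for 15 min and lysed. Equal lysate protein (Bradford) assayed by ELISA kits for p-EGFR (Tyr1068, Tyr845, Tyr1173) and p-HER2. Absorbance read at 450 nm, normalized to total EGFR or HER2.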

The target is the same in data set [12]. Kind of data set: Inhibition of EGF-induced EGFR phosphorylation at Tyr1173 in human MDA-MB-231 cells at 0.1 uM by ELISA. It is filed as cell-based. The method, boiled down:
as §2

Data set [13] has the same target. Kind of data set: Inhibition of EGF-induced EGFR phosphorylation at Tyr1173 in human MCF7 cells at 0.1 uM by ELISA. It is filed as cell-based.
Data set [14] shares this target. Kind of data set: Inhibition of EGF-induced EGFR phosphorylation at Tyr845 in human MDA-MB-231 cells at 1 uM by ELISA. The data set is classed as cell-based. An outline of the steps: as §2
The subject of data set [15] is MCF7. Kind of data set: Induction of apoptosis in human […] cells assessed as caspase 3 activation at 2.5 to 7.5 uM by Caspase-Glo assay. The data set is classed as functional, cell-based. An outline of the steps: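 Caspase-3 activity by Caspase-Glo 3 luminescent kit.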
Data set [16] concerns MDA-MB-231. Kind of data set: Inhibition of MTA expression in human MDA-MB-231 cells at 1 uM after 24 hrs by qPCR analysis. It is filed as functional, cell-based. The method, boiled down: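 MDA-MB-231 cells treated at 1µM. Transcript levels measured by qPCR with GAPDH as internal control.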
Data set [17] concerns MCF7. Kind of data set: Induction of apoptosis in human MCF7 cells xenografted in NIH-3 mouse assessed as increase in Bax to Bcl2 ratio in tumor at 16 mg/kg, po for 25 days by qPCR. The data set is classed as functional, organism-based. Details: dose 16 mg/kg.
In data set [18] the test system is MCF7. Description: Inhibition of INS expression in human MCF7 cells at 5 uM by ELISA. The data set is classed as functional, cell-based.
Data set [19] has as its system MDA-MB-231. Description: Inhibition of TGFbeta expression in human MDA-MB-231 cells at 5 uM by ELISA. It is filed as functional, cell-based.
For data set [20], the target named is Epidermal growth factor receptor (Homo sapiens) (UniProt P00533). Kind of data set: Inhibition of EGF-induced EGFR phosphorylation at Tyr1148 in human MDA-MB-231 cells at 1 uM by ELISA. It is filed as cell-based.
For data set [21] the target is unchanged. Description: Inhibition of EGF-induced EGFR phosphorylation at Tyr1045 in human MCF7 cells at 1 uM by ELISA. The data set is classed as cell-based.
In data set [22] the target is RAC-alpha serine/threonine-protein kinase (Homo sapiens) (UniProt P31749). Kind of data set: Inhibition of EGF-induced AKT phosphorylation in human MCF7 cells at 1 uM by ELISA. It is filed as cell-based.
The target in data set [23] is Signal transducer and activator of transcription 3 (Homo sapiens) (UniProt P40763). Description: Inhibition of EGF-induced STAT3 phosphorylation in human MDA-MB-231 cells at 1 uM by ELISA. The data set is classed as cell-based.
The target in data set [24] is RAC-alpha serine/threonine-protein kinase (Homo sapiens) (UniProt P31749). Kind of data set: Inhibition of basal level AKT phosphorylation in human MCF7 cells at 1 uM by ELISA. The data set is classed as cell-based.
In data set [25] the target is Focal adhesion kinase 1 (Homo sapiens) (UniProt Q05397). Kind of data set: Inhibition of EGF-induced FAK phosphorylation at Tyr397 in human MDA-MB-231 cells at 1 uM by ELISA. The data set is classed as cell-based.
Data set [26] addresses Epidermal growth factor receptor (Homo sapiens) (UniProt P00533). Description: Inhibition of EGFR (unknown origin) at 10 uM.
Data set [27] has the same target. Description: Inhibition of EGFR phosphorylation at Tyr790 (unknown origin) at 10 uM.

Activity calls are given as the source filed them. No cut-off for these calls is given here.

Epidermal growth factor receptor (Homo sapiens), sequence (P00533 whole entry): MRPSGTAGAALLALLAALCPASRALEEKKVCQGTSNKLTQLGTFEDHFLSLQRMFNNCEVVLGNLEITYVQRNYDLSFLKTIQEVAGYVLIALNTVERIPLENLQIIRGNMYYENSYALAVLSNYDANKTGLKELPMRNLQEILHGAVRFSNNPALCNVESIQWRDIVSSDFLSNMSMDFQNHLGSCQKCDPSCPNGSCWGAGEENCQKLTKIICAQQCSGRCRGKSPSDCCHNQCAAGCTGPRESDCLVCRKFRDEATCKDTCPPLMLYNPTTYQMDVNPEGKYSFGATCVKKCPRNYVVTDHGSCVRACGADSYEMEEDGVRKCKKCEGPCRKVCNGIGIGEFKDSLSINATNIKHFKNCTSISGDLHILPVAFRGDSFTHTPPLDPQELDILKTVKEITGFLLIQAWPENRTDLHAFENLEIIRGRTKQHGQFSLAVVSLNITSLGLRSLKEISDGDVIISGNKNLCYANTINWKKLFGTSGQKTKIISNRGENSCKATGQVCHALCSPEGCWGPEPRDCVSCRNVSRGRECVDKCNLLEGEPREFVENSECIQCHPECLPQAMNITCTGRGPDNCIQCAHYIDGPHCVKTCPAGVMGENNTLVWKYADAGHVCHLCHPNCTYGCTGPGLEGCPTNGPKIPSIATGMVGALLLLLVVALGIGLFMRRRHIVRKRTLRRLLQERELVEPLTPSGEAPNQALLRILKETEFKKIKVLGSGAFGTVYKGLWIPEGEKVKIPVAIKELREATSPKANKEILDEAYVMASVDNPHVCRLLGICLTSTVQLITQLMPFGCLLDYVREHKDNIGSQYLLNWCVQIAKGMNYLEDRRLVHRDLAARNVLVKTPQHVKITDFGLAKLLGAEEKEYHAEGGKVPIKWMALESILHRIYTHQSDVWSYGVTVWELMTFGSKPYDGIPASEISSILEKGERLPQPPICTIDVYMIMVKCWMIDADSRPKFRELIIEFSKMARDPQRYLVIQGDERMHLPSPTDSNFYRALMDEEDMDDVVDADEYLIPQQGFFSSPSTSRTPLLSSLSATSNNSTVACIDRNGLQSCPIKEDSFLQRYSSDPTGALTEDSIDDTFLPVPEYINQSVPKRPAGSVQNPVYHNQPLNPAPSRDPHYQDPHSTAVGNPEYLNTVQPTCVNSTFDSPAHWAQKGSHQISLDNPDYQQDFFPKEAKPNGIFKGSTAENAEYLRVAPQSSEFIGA
RAC-alpha serine/threonine-protein kinase (Homo sapiens), sequence (P31749 whole entry): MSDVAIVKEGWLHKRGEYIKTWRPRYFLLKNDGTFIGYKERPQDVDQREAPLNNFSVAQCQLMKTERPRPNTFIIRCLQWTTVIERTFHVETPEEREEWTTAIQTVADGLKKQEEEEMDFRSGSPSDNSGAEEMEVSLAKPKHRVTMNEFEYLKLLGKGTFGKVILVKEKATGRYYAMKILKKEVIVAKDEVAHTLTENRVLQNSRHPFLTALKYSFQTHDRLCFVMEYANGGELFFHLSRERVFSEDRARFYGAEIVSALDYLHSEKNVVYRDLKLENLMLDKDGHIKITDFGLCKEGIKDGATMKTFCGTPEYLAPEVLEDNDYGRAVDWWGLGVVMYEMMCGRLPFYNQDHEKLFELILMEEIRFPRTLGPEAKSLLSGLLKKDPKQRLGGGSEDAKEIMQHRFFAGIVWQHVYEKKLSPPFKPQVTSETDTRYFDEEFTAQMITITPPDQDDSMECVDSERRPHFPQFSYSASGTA
Signal transducer and activator of transcription 3 (Homo sapiens), sequence (P40763 whole entry): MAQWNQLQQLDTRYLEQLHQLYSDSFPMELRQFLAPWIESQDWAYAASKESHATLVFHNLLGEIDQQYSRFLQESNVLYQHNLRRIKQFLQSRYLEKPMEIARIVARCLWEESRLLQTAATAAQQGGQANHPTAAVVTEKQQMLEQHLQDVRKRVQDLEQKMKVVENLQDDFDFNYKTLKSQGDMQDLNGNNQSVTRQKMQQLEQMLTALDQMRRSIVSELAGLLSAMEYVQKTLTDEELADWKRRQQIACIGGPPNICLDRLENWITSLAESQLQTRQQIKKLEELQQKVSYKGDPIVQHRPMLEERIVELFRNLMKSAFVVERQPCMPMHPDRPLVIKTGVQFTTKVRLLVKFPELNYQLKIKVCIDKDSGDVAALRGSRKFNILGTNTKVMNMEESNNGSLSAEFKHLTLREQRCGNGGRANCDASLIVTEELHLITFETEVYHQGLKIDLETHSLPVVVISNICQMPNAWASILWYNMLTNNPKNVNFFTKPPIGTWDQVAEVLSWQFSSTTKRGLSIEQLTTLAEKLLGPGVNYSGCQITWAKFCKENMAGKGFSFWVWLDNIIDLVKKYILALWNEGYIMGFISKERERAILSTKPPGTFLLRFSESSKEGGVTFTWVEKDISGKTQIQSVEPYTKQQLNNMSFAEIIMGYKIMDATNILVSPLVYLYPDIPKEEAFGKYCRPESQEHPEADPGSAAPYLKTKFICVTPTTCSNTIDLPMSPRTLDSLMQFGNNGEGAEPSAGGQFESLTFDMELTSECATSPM
High affinity 3',5'-cyclic-AMP phosphodiesterase 7A (Homo sapiens), sequence (Q13946 whole entry): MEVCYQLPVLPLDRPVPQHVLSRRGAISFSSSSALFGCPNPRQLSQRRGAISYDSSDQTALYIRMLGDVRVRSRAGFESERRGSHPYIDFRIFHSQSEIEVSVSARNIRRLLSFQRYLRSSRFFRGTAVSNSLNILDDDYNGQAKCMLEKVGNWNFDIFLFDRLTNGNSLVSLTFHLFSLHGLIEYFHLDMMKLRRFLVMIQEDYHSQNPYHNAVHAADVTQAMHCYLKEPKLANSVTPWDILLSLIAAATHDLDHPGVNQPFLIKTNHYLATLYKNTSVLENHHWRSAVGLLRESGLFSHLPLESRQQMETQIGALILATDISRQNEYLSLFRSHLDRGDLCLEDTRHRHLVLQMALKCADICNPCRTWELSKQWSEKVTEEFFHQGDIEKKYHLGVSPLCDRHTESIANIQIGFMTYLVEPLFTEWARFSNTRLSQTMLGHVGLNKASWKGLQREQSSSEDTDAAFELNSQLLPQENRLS
Focal adhesion kinase 1 (Homo sapiens), sequence (Q05397 2-1052 limits assumed): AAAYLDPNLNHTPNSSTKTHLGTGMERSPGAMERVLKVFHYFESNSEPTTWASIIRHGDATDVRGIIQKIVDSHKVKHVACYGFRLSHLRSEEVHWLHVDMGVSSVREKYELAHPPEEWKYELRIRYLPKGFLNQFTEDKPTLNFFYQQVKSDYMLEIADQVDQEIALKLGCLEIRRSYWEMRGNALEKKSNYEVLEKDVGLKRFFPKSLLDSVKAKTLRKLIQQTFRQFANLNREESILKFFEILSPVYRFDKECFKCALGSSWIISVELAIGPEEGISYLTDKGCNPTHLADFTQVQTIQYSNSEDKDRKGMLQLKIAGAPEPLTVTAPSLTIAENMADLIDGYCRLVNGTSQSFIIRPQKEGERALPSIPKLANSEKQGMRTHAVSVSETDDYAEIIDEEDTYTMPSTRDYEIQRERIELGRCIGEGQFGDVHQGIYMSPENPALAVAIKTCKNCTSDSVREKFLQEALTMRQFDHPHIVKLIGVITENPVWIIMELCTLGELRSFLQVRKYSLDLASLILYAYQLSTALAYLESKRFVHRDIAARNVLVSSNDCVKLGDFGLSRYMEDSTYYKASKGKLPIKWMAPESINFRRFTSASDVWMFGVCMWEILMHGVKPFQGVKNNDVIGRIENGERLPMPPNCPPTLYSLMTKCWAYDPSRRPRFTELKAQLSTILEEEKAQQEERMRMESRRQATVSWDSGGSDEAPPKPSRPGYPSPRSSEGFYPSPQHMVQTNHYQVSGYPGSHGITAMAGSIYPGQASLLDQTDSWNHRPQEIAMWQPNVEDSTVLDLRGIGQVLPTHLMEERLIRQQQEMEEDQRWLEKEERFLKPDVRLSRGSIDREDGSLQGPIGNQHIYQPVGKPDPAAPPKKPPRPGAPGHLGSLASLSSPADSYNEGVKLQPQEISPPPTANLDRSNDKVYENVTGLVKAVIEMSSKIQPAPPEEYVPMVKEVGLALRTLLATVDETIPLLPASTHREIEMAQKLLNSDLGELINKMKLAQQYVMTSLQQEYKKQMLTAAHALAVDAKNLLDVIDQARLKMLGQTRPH
Mast/stem cell growth factor receptor Kit (Homo sapiens), sequence (P10721 whole entry): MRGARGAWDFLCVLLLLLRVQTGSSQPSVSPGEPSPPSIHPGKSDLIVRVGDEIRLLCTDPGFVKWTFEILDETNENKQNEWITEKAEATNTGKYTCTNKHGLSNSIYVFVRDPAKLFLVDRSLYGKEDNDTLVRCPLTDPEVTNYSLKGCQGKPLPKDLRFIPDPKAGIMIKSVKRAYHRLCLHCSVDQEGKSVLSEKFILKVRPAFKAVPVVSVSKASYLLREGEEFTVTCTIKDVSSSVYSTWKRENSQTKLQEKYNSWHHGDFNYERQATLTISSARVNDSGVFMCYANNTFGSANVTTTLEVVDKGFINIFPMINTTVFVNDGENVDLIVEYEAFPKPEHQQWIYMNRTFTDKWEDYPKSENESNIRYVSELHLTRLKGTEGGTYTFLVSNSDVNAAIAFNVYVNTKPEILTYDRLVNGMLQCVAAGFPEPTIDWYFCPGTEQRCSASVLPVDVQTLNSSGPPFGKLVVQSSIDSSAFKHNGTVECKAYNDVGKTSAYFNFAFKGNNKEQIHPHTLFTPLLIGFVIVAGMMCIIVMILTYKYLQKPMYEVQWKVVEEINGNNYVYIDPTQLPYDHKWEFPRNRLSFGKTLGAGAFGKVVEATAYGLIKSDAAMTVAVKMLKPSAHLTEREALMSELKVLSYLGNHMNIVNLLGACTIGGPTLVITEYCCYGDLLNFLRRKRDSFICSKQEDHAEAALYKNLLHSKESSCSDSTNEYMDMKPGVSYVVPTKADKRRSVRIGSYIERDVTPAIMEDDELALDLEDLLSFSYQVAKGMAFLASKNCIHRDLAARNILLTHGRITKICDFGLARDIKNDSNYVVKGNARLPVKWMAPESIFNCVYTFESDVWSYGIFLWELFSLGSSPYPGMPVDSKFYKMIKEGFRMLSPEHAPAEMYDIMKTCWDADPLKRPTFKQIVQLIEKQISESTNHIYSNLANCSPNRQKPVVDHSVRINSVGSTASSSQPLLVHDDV

With `CCN(CC)CCO/N=C(\c1ccc(SC)cc1)c1cccc2ccccc12.O=C(O)C(=O)O`, the 50% effective concentration (EC50) amounted to 7.5 µM with MCF7 [1] and 8.78 µM in the data set on SW-620. Moreover, the selectivity ratio in data set [2] was 4.7. Further, the Activity is recorded as 70.71% in the data set with MCF7 [3]; 12.46% in the data set on MCF7 [4]; 6.09% with MDA-MB-231 [5]; “Non-toxic” in the data set with Mus musculus; above 50% with MCF7 [6].
Take `CCN(CC)CCO/N=C(\c1ccc(SC)cc1)c1cccc2ccccc12`: the inhibition result (in data set [7]; in data set [9]; in [10]; with MCF7 [18]; with MDA-MB-231 [19]; in [24]) was “inactive” throughout. Also, the inhibition result in data set [26] and in data set [27] was “inactive” throughout. In addition, the result with MDA-MB-231 [8] and with MCF7 [17] was Active. Moreover, the inhibition entry (in data set [11]; in [12]; in data set [13]; in [14]; with MDA-MB-231 [16]; in data set [20]) was “Active” in each case. In addition, the inhibition entry in [21], in data set [22], in data set [23] and in data set [25] was “Active” each time. The result with MCF7 [15] was inactive.

What is called EC50 is the concentration at which the effect is half-maximal.

The values above are taken from ChEMBL document CHEMBL3352791, “Thioaryl naphthylmethanone oxime ether analogs as novel anticancer agents” (J Med Chem, 2014).
